Measurements: ChEMBL document CHEMBL1131206, “Synthesis, anticonvulsant activity, and structure-activity relationships of sodium channel blocking 3-aminopyrroles” (J Med Chem, 1998)

Assays:
[1] = system: Rattus norvegicus; assay: Minimal motor impairment activity by Rotarod test in rat following p.o. administration.; type: functional; conditions: po
Procedure, shortened: (§1)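 Minimal motor impairment in male Sprague–Dawley rats (100 g) after oral dosing was judged at the time of peak effect. The criterion was overt ataxia, abnormal gait and stance, and/or loss of placing response and muscle tone. Groups had at least eight rats across various doses, and the median impairing dose with its 95% confidence interval was calculated.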

[2] = system: Mus musculus; assay: Minimal motor impairment activity by Rotarod test in mice following i.p. administration.; type: functional; conditions: ip
Procedure, shortened: (§2)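 Rotorod neurotoxicity test in male albino CF No. 1 mice dosed ip, run at the time of peak effect. Impairment was defined as failure to keep equilibrium for 60 s in each of three trials on the rotating rod. With groups of at least eight mice across various doses, the median motor-impairing dose and its 95% confidence interval were calculated.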

[3] = system: Mus musculus; assay: Anticonvulsant activity was measured by maximal electroshock seizure test in mice by ip administration; type: functional
Procedure, shortened: (§3)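 Male albino CF No. 1 mice (18–25 g) were dosed ip and tested by maximal electroshock at the previously determined time of peak effect. Groups of at least eight mice received various doses until at least two points fell between 0% and 100% protection. ED50 and its 95% confidence interval were calculated. Single-dose entries give protection percentage at the indicated dose.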

[4] = system: Rattus norvegicus; assay: Anticonvulsant activity was measured by maximal electroshock seizure test in rat by po administration; type: functional
Procedure, shortened: (§4)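 Maximal electroshock test in male albino Sprague–Dawley rats (100 g) after oral dosing, run at the previously determined time of peak effect. At least eight rats per group received various doses until at least two points lay between 0% and 100% protection. ED50 with 95% confidence interval was calculated. Single-dose entries report percent protection at that dose.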

[5] = Partition coefficient (logP); type: physicochemical; conditions: octanol/water
[6] = system: Mus musculus; assay: Anticonvulsant activity (ED50) was measured by maximal electroshock seizure test in mice by ip administration; No effective response; type: functional, organism-based; procedure, shortened: as §3
[7] = system: Rattus norvegicus; assay: Anticonvulsant activity was measured by maximal electroshock seizure test in rat by po administration at 50 mg/kg; type: functional; procedure, shortened: as §4
[8] = system: Rattus norvegicus; assay: Anticonvulsant activity (ED50) was measured by maximal electroshock seizure test in rat by po administration; No effective response; type: functional, organism-based; procedure, shortened: as §4
[9] = system: Rattus norvegicus; assay: Minimal motor impairment activity of the compound was measured by […] in rat by po administration; No effective response; type: functional, organism-based; procedure, shortened: as §1
[10] = system: Mus musculus; assay: Minimal motor impairment activity of the compound was measured by Rotarod test in mice by ip administration; No effective response; type: functional, organism-based; procedure, shortened: as §2
[11] = system: Rattus norvegicus; assay: Minimal motor impairment activity was measured by Rotarod test in rat by po administration; type: functional; procedure, shortened: as §1
[12] = system: Mus musculus; assay: Minimal motor impairment activity was measured by Rotarod test in mice by ip administration; type: functional; procedure, shortened: as §2
[13] = system: Mus musculus; assay: Anticonvulsant activity was measured by maximal electroshock seizure test in mice by ip administration at 100 mg/kg; type: functional; conditions: route intraperitoneal; procedure, shortened: as §3
[14] = system: Mus musculus; assay: Anticonvulsant activity was measured by maximal electroshock seizure test in mice by ip administration at 30 mg/kg; type: functional; conditions: route intraperitoneal; procedure, shortened: as §3
[15] = system: Rattus norvegicus; assay: Anticonvulsant activity was measured by maximal electroshock seizure test in rat by po administration; No effective response; type: functional, organism-based; procedure, shortened: as §4
[16] = system: Mus musculus; assay: Anticonvulsant activity was measured by maximal electroshock seizure test in mice by ip administration; No effective response; type: functional, organism-based; procedure, shortened: as §3
[17] = system: Rattus norvegicus; assay: Anticonvulsant activity in corneal kindled rats was determined when 75 mg/kg was administered intraperitoneally; type: functional; conditions: route intraperitoneal
Procedure, shortened: (§5)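 Male Sprague–Dawley rats (100 g) kindled by daily corneal stimulation at 8 mA/60 Hz for 4 s until 10 consecutive stage 5 seizures (rearing and falling with clonus). Drug was given ip in 0.5% methyl cellulose in water at 0.04 mL/10 g body weight. Read-out was seizure score; abolition of the generalized (stage 4–5) seizure was the endpoint.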

[18] = system: Rattus norvegicus; assay: Anticonvulsant activity in corneal kindled rats was determined when 100 mg/kg was administered intraperitoneally; type: functional; conditions: route intraperitoneal; procedure, shortened: as §5
[19] = system: Rattus norvegicus; assay: Anticonvulsant activity in corneal kindled rats was determined when 50 mg/kg was administered intraperitoneally; type: functional; conditions: route intraperitoneal; procedure, shortened: as §5
[20] = system: Rattus norvegicus; assay: Anticonvulsant activity in corneal kindled rats was determined when 25 mg/kg was administered intraperitoneally; type: functional; conditions: route intraperitoneal; procedure, shortened: as §5
[21] = system: Rattus norvegicus; assay: Anticonvulsant activity in corneal kindled rats was determined when 10 mg/kg was administered intraperitoneally; type: functional; conditions: route intraperitoneal; procedure, shortened: as §5
[22] = system: Rattus norvegicus; assay: Anticonvulsant activity in corneal kindled rats was determined when 150 mg/kg was administered intraperitoneally; type: functional; conditions: route intraperitoneal; procedure, shortened: as §5

With `COC(=O)c1[nH]cc(-c2ccc(Cl)cc2)c1N1CCOCC1` the ED50 [1] was > 500 mg/kg, the ED50 [2] was 56.4 mg/kg and the ED50 [3] was 58.1 mg/kg. It also gave an ED50 [4] of 11.4 mg/kg and a logP [5] of 3.5.
With `CN1CCN(C(=O)c2[nH]cc(-c3ccc(Cl)cc3)c2N2CCOCC2)CC1` the ED50 [1] was > 50 mg/kg, the ED50 [6] was “No effective response” and the ED50 [2] was > 300 mg/kg. For the same compound, the Protection [7] was 50% and the logP [5] was 3.3.
With `CCS(=O)(=O)n1cc(-c2ccc(Cl)cc2)c(N2CCOCC2)c1C(=O)OC` the ED50 [8] was “No effective response”, the ED50 [6] was “No effective response” and the ED50 [9] was “No effective response”. The ED50 [10] was “No effective response” and the logP [5] was 4.2.
With `O=C(c1[nH]cc(-c2ccc(Cl)cc2)c1N1CCOCC1)N1CCOCC1` the logP [5] was 3.1.
For `COC(=O)c1[nH]cc(-c2cccc(Br)c2)c1N1CCOCC1`, the ED50 [11] was > 50 mg/kg, the Protection [7] was 75% and the ED50 [12] was > 300 mg/kg. The Protection [13] was 100%.
With `COC(=O)c1[nH]cc(-c2ccc(Cl)cc2)c1N(C)CCN(C)C` the ED50 [1] was > 50 mg/kg, the ED50 [2] was < 30 mg/kg and the Protection [14] was 100%. For the same compound, the Protection [7] was 100% and the logP [5] was 3.3.
For `CC(C)COC(=O)c1[nH]cc(-c2ccc(Cl)cc2)c1N1CCOCC1`, the ED50 [15] was “No effective response”, the ED50 [16] was “No effective response” and the ED50 [9] was “No effective response”. The ED50 [10] was “No effective response”.
For `Cn1cc(-c2ccc(Cl)cc2)c(N2CCOCC2)c1`, the logP [5] was 4.2.
Work on `CCCNC(=O)c1[nH]cc(-c2ccc(Cl)cc2)c1N1CCOCC1` yielded a logP [5] of 4.2.
For `COC(=O)CCc1c(N2CCOCC2)c(-c2ccc(Cl)cc2)cn1C`, the ED50 [15] was “No effective response”, the ED50 [16] was “No effective response” and the ED50 [9] was “No effective response”. The ED50 [10] was “No effective response”.
In the case of `O=C1NC(=O)C(c2ccccc2)(c2ccccc2)N1` [PHENYTOIN], the Seizure score [17] is reported as 3.7, the ED50 [1] is reported as > 500 mg/kg and the Seizure score [18] is reported as 3. For the same compound, the Seizure score [19] was 4.4, the ED50 [2] was 42.8 mg/kg and the Seizure score [20] was 4.7. The ED50 [3] was 6.5 mg/kg, the Seizure score [21] was 5 and the Seizure score [22] was 3.
`Cn1cc(-c2ccc(Cl)cc2)c(N2CCOCC2)c1C(=O)O` showed a logP [5] of 2.3.
With `CC(=O)c1[nH]cc(-c2ccc(Cl)cc2)c1N1CCOCC1` the ED50 [1] was > 100 mg/kg, the ED50 [2] was 335 mg/kg and the ED50 [3] was 72.6 mg/kg. It also gave an ED50 [4] of 10.6 mg/kg.
With `Clc1ccc(-c2c[nH]cc2N2CCOCC2)cc1` the ED50 [1] was > 200 mg/kg, the ED50 [2] was 115 mg/kg and the ED50 [3] was 62.1 mg/kg. The ED50 [4] was 17.7 mg/kg and the logP [5] was 3.2.
For `CCN1C(=O)c2c(N3CCOCC3)c(-c3ccc(Cl)cc3)cn2C1=O`, the ED50 [15] was “No effective response”, the ED50 [16] was “No effective response” and the ED50 [9] was “No effective response”. The ED50 [10] was “No effective response”.
With `NC(=O)c1[nH]cc(-c2ccc(Cl)cc2)c1N1CCOCC1` the ED50 [1] was > 50 mg/kg, the ED50 [2] was > 500 mg/kg and the ED50 [3] was 65 mg/kg. The logP [5] was 2.4.
